High-throughput results as filed in PubChem BioAssay.
Pemphigus Ab inh – inhibitors of pemphigus antibody binding to DSG3, primary screen, biochemical, bead-based, flow cytometry, scFv-GFP; AID 588358, 2011; Desmoglein-3 (Homo sapiens), P32926; binding (percent of control), % at 10 µM; 310,000 compounds, 0.48% hits; DSG3-coupled beads, scFv-anti-DSG3-GFP binding; active compounds read low;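 active = binding more than 3 SD below its plate's average and above zero; inconclusive = below that plate limit but binding exactly zero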;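 also: hits lower antibody fragment binding to DSG3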
PolyA inh – polyadenylation inhibitors in yeast reporter cells, primary screen, luminescence, S. cerevisiae. S. cerevisiae SKY197-pL101 polyadenylation reporter, beta-gal luminescence; efflux-impaired pdr1/pdr3 knockout yeast; score 100 = 6 SD above DMSO. activity score, % at 12 µM. 300,000 compounds, 0.02% hits. AID 1875, 2009;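 active = lowest replicate activity score at least 50, where 100 means six control SD above control mean; inconclusive = lowest score under 50 but half or more replicates reach 50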;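 also: yeast exposed to compound for 9 h at 30 °C; higher score means more reporter readthrough which indicates perturbed polyadenylation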
Arr AP2 block – inhibitors of beta-arrestin/AP2 binding, primary screen, biochemical, GPCR trafficking, flow cytometry | FITC-arrestin peptide / GST-AP2 beads; AP2 beta2 appendage carries R879A mutation | inhibition, % at 10 µM | 340,000 compounds, 0.31% hits;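 active = inhibition above a set limit, near 3 SD of compounds lacking own fluorescence, cut at about 54% in these data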;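 also: plate controls were DMSO wells for no effect and 5 µM unlabelled arrestin peptide for full effect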
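System: GST-AP2 R879A glutathione beads; medium: PBS, Tween 20 0.05%, BSA 0.1%; reagent: fluorescein-tagged arrestin peptide at 50 nM final; schedule: pre-incubation 12 min, peptide binding 1 h, room temperature; detection: flow cytometry, FL1 (488/535 nm); read-out: inhibition as reduced fluorescein signal on beads, percent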
NLRP3 yeast inh – NALP3 inflammasome inhibitors in reconstituted yeast, primary screen, luminescence, uHTS. Yeast reconstituted NLRP3/ASC/caspase-1, beta-gal luminescence, 24 h. AID 2825, 2010. 330,000 compounds, 0.39% hits. inhibition, % at 10 µM;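 active = inhibition of 50% or more; inactive = inhibition below 50%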;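 also: plate controls were induced DMSO wells for no effect and uninduced yeast grown without galactose for full effect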
NALP1 inh – NALP1 inflammasome inhibitors in reconstituted yeast, colorimetric, S. cerevisiae, triplicate retest; S. cerevisiae NALP1/ASC/caspase-1 growth, X-gal OD620, 72 h; inhibition, % at 10 µM; 280,000 compounds, 0.61% hits; AID 2071, 2009; in the data active = inhibition mostly above about 24%, no sharp cut-off; inactive = mostly below about 32%
ALR inh – inhibitors of human ALR sulfhydryl oxidase, primary screen, biochemical, H2O2 detection, HRP-luminol luminescence, single point; purified ALR, DTT oxidation; inhibition, % (no concentration beside the values); 290,000 compounds, 3.8% hits; AID 485317, 2010;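 active = mean replicate inhibition above about 79%, with every replicate also reaching it, limit read from the data; inconclusive = only one of the two criteria met; inactive = mean below limit and not every replicate reaching it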
Active calls of the source: *; u = inconclusive; x = no result shown. In the library only some 4.6% were active in any assay of this set; here they are far more common.

SMILES	Pemphigus Ab inh	PolyA inh	Arr AP2 block	NLRP3 yeast inh	NALP1 inh	ALR inh
CCCCN(C(=O)c1cccc(S(=O)(=O)N2CCN(C)CC2)c1)c1c(N)n(CCC)c(=O)[nH]c1=O	98	-20	-10	16	x	x
CCn1cc(SCC(=O)Nc2cc(C)on2)c2ccccc21	113	18	4	20	31	95*
COc1cc(CNc2ccc3c(c2)CCC3)cc(OC)c1O	104	2	44	-9	24	99*
O=[N+]([O-])c1ccccc1S(=O)(=O)N1CCN(Cc2ccc3c(c2)OCO3)CC1	37*	3	3	12	20	2
CNC(=O)CSc1nc2cc(S(=O)(=O)Nc3ccc(OC)cc3)ccc2o1	-4.7*	-1	-2	19	-8	13
CCOC(=O)/C(=C/C=C1\Sc2ccccc2N1CC)C(C)=O	138	-20	52	33	15	88*
Cn1cccc1CC(=O)N/N=C/c1ccc([N+](=O)[O-])cc1	95	-10	17	12	4	99*
O=C(Nc1ccccc1O)c1cccc(S(=O)(=O)N2CCOCC2)c1	106	-8	-5	3	29*	62
O=C(NCCc1nnc2ccc(NCCCN3CCOCC3)nn12)c1ccccc1	109	-4	-5	31	8	-5
Cc1cc(O)c(C(C[N+](=O)[O-])c2ccc(Cl)cc2)c(=O)o1 (stereo not given)	102	15	6	-7	14	4
Cc1ccc(CN(C)C(=O)COc2ccc(S(=O)(=O)N3CCCC3)cc2[N+](=O)[O-])c(C)c1	97	x	-4	13	x	-3
O=C(Nc1cccc(C(=O)N2CCCCC2)c1)C1CCCCC1	101	x	-2	x	x	x
O=C1NN(c2ccc(Cl)c(Cl)c2)C(=O)/C1=C/c1ccc(-c2ccccc2C(=O)O)o1	114	-10	5	15	14	99*
Cc1cc(=O)n2cc(-c3ccccc3)nc2[nH]1	x	27	-1	-6	32	87*
CCc1nnc(NC(=O)CSc2nnc(-c3cccnc3)n2CC)s1	80	0	5	12	40*	-7
Nc1nc(N)nc(-c2ccccc2-c2nc(N)nc(N)n2)n1	74*	2	0	7	26	4
Cc1cc(/N=C/C=C2\N(C)c3ccccc3C2(C)C)n(CCC#N)n1	85	-22	0	21	8	99*
COc1ccc(Cl)cc1NC(=O)c1nnn(CC(=O)Nc2ccc3c(c2)OCO3)c1N	120	-3	-10	11	33	-8
CCCCCOc1ccc(Br)cc1CSC(=N)N	106	11	17	x	52*	x
COc1ccc(-c2csc(NC(=O)c3c(C)noc3C)n2)cc1OC	101	x	x	x	x	x
COc1cc(/C=C2\SC(=Nc3ccc(Cl)c(C(=O)O)c3)NC2=O)c(Br)c(Br)c1O	115	6	5	-4	24	98*
C=CCOc1ccc(CNCCO)cc1OCC	92	7	25	-11	26	x
Cc1cc(C)nc(N2CCN(CC(=O)NCc3ccccc3)CC2)n1	100	-6	-1	1	0	2
O=S(=O)(Nc1nc(-c2sccc2Cl)cs1)c1cc(Cl)ccc1Cl	112	15	1	9	-3	98*
COc1ccc(OC)c(CN2CCN(C(=O)c3ccc(S(=O)(=O)Nc4ccccc4F)cc3)CC2)c1	102	x	26	0	x	-1
SMILES	Pemphigus Ab inh	PolyA inh	Arr AP2 block	NLRP3 yeast inh	NALP1 inh	ALR inh
Cc1ccc2sc(N3CCN(CCNC(=O)c4ccco4)CC3)nc2c1C	99	-3	-8	12	x	-10
CCc1ccc([C@@H]2C[C@H]3[C@@H](CN2S(=O)(=O)c2ccc(C)cc2)C(=O)C[C@@H](c2ccc(C)cc2)N3S(=O)(=O)c2ccc(C)cc2)cc1	96	x	x	x	x	x
COc1ccccc1-[n+]1c(C)cc(/C=C2\Sc3ccccc3N2C)cc1C	133	-7	1	37	x	98*
CCC(=O)N1CCN(c2ccc(NC(=O)c3ccc(N4CCCC4)c([N+](=O)[O-])c3)cc2)CC1	82	-3	10	2	14	-4
CN1CCc2c(sc3c2C(=O)NC(c2ccco2)N3)C1 (stereo not given)	99	-5	4	-5	25	0
Cc1oc(-c2cccc(Cl)c2)nc1CS(=O)(=O)CC(=O)NCCCN1CCOCC1	100	9	-3	3	0	48
Cc1nc(SCc2ccccc2)c([N+](=O)[O-])[nH]1	107	-12	-8	10	29	x
CC(OC(=O)/C=C/c1ccc2ccccc2n1)C(=O)NCc1ccccc1 (stereo not given)	106	-8	8	25	x	52
O=C(NC1CCN(Cc2ccc(Cl)cc2)CC1)c1cn(-c2ccccc2)nc1-c1cccnc1	90	x	26	4	x	-24
O=C(O)CCc1ccc(-c2cccs2)n1NC(=O)c1ccccc1Br	102	11	10	-12	25	99*
COc1cccc(C2C3=C(CC(C)(C)CC3=O)OC(N)=C2[N+](=O)[O-])c1 (stereo not given)	x	3	-1	9	7	-4
COc1ccc2[nH]c(=O)c(CN(c3ccccc3OC)S(=O)(=O)c3ccccc3)cc2c1	98	-6	2	15	0	x
CC1=C(C(=O)NC2CCCc3c2cnn3-c2ccc(F)cc2F)OCCO1 (stereo not given)	95	-6	22	9	3	89*
OC(COCc1ccccc1)CN1CCN(c2ccccc2)CC1 (stereo not given)	108	-3	8	-10	16	82*
O=C(O)CSc1c[nH]c2ccccc12	x	8	6	3	14	98*
